Test results reported in paper PMC9924434 (International journal of pharmaceutics, 2023).

Tests used:
[1] = Solubility of DK-I-60-3 in lipid mixtures; assay type: physicochemical
Outline: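 DSC on bulk and melted-then-solidified Softisan 154 and on Softisan 154–lecithin mixtures, blank or with 1.0% or 1.5% test compound. Crystallinity index = mixture enthalpy / untreated Softisan 154 enthalpy × 100. PLM: melted mixture dropped onto heated slide, covered, solidified quickly at room temperature, imaged at 400× with crossed polarizers and ¼λ plate. Triplicates, mean ± SD.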

[2] = ref Mitrović et al., 2021; cited from earlier work

[2H]C([2H])([2H])Oc1ccc(-n2nc3c4ccc(OC([2H])([2H])[2H])cc4[nH]cc-3c2=O)cc1 [DK-I-60-3, 7-methoxy-d3-2-(4-methoxy-d3-phenyl)-2,5-dihydro-3Hpyrazolo[4,3-c]quinolin-3-one]
saturation solubility of DK-I-60-3 in the lipid mixture ([1]; Softisan 154 + lecithin (30%) lipid mixture, by DSC and PLM): 1.0%
DK-I-60-3 solubilized by the lipid matrix ([1]; mixture of solid (Softisan 154) and liquid (medium chain triglycerides) lipid, preliminary studies): < 0.5%
solubility in common organic solvents [2]: very slightly or slightly soluble
solubility in water and oils commonly used for pharmaceutical formulations [2]: practically insoluble
